Non-standard residues stand in square brackets, D forms with d. Residues, ends and D or L forms follow the SMILES beside them. d2Nal = N[C@H](Cc1ccc2ccccc2c1)C(=O)O
System: Candida albicans
Test: Inhibition of Candida albicans at 100 uM concentration.
Assay type: functional
Summary of the method: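 Five C. albicans clinical isolates plus ATCC 24433, grown 48 h at 32 °C in Sabouraud dextrose broth to stationary phase, washed in distilled water. 1×10^6 yeast in water exposed to peptide at 10^-4 M final, 2 h at 37 °C; water controls. Diluted to ~100 organisms/mL, 1 mL plated on blood agar, 48 h at 37 °C, colonies counted. Triplicates.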

H-HFRWGKPA-NH2
inhibition at 100 µM: 68.4%

CC(C)[C@H](NC(=O)[C@@H](Cc1ccccc1)NC(=O)[C@H](CCCCN)NC(=O)CNC(=O)[C@H](Cc1c[nH]c2ccccc12)NC(=O)[C@H](CCCN=C(N)N)NC(=O)[C@@H](Cc1ccc2ccccc2c1)NC(=O)[C@@H](N)Cc1c[nH]cn1)C(N)=O
inhibition at 100 µM: 99.7%

CC(C)[C@H](NC(=O)[C@H](CO)NC(=O)[C@H](CCCCN)NC(=O)CNC(=O)[C@H](Cc1c[nH]c2ccccc12)NC(=O)[C@H](CCCN=C(N)N)NC(=O)[C@@H](Cc1ccc2ccccc2c1)NC(=O)[C@@H](N)Cc1c[nH]cn1)C(N)=O
inhibition at 100 µM: 73.9%

CC(C)[C@H](NC(=O)[C@@H](Cc1ccccc1)NC(=O)[C@H](CCCCN)NC(=O)CNC(=O)[C@H](Cc1c[nH]c2ccccc12)NC(=O)[C@H](CCCN=C(N)N)NC(=O)[C@@H](Cc1ccccc1)NC(=O)[C@@H](N)Cc1c[nH]cn1)C(N)=O
inhibition at 100 µM: 89.6%

H-HFRWGAPV-NH2
inhibition at 100 µM: 26.2%

CC(C)[C@H](NC(=O)[C@H](CCCCN)NC(=O)[C@H](CCCCN)NC(=O)CNC(=O)[C@H](Cc1c[nH]c2ccccc12)NC(=O)[C@H](CCCN=C(N)N)NC(=O)[C@@H](Cc1ccc2ccccc2c1)NC(=O)[C@@H](N)Cc1c[nH]cn1)C(N)=O
inhibition at 100 µM: 83.8%

CC(C)[C@H](NC(=O)[C@@H](CC(=O)O)NC(=O)[C@H](CCCCN)NC(=O)CNC(=O)[C@H](Cc1c[nH]c2ccccc12)NC(=O)[C@H](CCCN=C(N)N)NC(=O)[C@@H](Cc1ccccc1)NC(=O)[C@@H](N)Cc1c[nH]cn1)C(N)=O
inhibition at 100 µM: 3.7%

CC(C)[C@H](NC(=O)[C@H](CCC(=O)O)NC(=O)[C@H](CCCCN)NC(=O)CNC(=O)[C@H](Cc1c[nH]c2ccccc12)NC(=O)[C@H](CCCN=C(N)N)NC(=O)[C@@H](Cc1ccc2ccccc2c1)NC(=O)[C@@H](N)Cc1c[nH]cn1)C(N)=O
inhibition at 100 µM: 32.3%

CC(C)[C@H](NC(=O)[C@H](Cc1ccccc1)NC(=O)[C@H](CCCCN)NC(=O)CNC(=O)[C@H](Cc1c[nH]c2ccccc12)NC(=O)[C@H](CCCN=C(N)N)NC(=O)[C@@H](Cc1ccc2ccccc2c1)NC(=O)[C@@H](N)Cc1c[nH]cn1)C(N)=O
inhibition at 100 µM: 67.7%

CC(C)[C@H](NC(=O)[C@@H](CC(=O)O)NC(=O)[C@H](CCCCN)NC(=O)CNC(=O)[C@H](Cc1c[nH]c2ccccc12)NC(=O)[C@H](CCCN=C(N)N)NC(=O)[C@H](Cc1ccccc1)NC(=O)[C@@H](N)Cc1c[nH]cn1)C(N)=O
inhibition at 100 µM: 5.9%

CC(C)[C@@H](NC(=O)[C@H]1CCCN1C(=O)[C@H](CCCCN)NC(=O)CNC(=O)[C@H](Cc1c[nH]c2ccccc12)NC(=O)[C@H](CCCN=C(N)N)NC(=O)[C@H](Cc1ccccc1)NC(=O)[C@@H](N)Cc1c[nH]cn1)C(N)=O
inhibition at 100 µM: 82.5%

H-HFRWGKKV-NH2
inhibition at 100 µM: 41%

H-HFRWGKPL-NH2
inhibition at 100 µM: 87.4%

CC(C)[C@H](NC(=O)CNC(=O)[C@H](CCCCN)NC(=O)CNC(=O)[C@H](Cc1c[nH]c2ccccc12)NC(=O)[C@H](CCCN=C(N)N)NC(=O)[C@@H](Cc1ccc2ccccc2c1)NC(=O)[C@@H](N)Cc1c[nH]cn1)C(N)=O
inhibition at 100 µM: 36.2%

CC(C)[C@H](NC(=O)[C@H]1CCCN1C(=O)[C@H](CCCCN)NC(=O)CNC(=O)[C@H](Cc1c[nH]c2ccccc12)NC(=O)[C@H](CCCN=C(N)N)NC(=O)[C@@H](Cc1ccccc1)NC(=O)[C@@H](N)Cc1c[nH]cn1)C(N)=O
inhibition at 100 µM: 80.5%

H-HFRWGKEV-NH2
inhibition at 100 µM: 11.2%

CC(C)[C@H](NC(=O)[C@H](Cc1ccccc1)NC(=O)[C@H](CCCCN)NC(=O)CNC(=O)[C@H](Cc1c[nH]c2ccccc12)NC(=O)[C@H](CCCNC(=N)N)NC(=O)[C@H](Cc1ccccc1)NC(=O)[C@@H](N)Cc1cnc[nH]1)C(N)=O
inhibition at 100 µM: 97.5%

CC(C)[C@H](NC(=O)[C@H](C)NC(=O)[C@H](CCCCN)NC(=O)CNC(=O)[C@H](Cc1c[nH]c2ccccc12)NC(=O)[C@H](CCCN=C(N)N)NC(=O)[C@H](Cc1ccccc1)NC(=O)[C@@H](N)Cc1c[nH]cn1)C(N)=O
inhibition at 100 µM: 46.1%

H-HFRWGKSV-NH2
inhibition at 100 µM: 32.3%

CC(C)[C@H](NC(=O)[C@H](CC(=O)O)NC(=O)[C@H](CCCCN)NC(=O)CNC(=O)[C@H](Cc1c[nH]c2ccccc12)NC(=O)[C@H](CCCN=C(N)N)NC(=O)[C@H](Cc1ccccc1)NC(=O)[C@@H](N)Cc1c[nH]cn1)C(N)=O
inhibition at 100 µM: 15.7%

CC(C)[C@H](NC(=O)[C@H](CC(=O)O)NC(=O)[C@H](CCCCN)NC(=O)CNC(=O)[C@H](Cc1c[nH]c2ccccc12)NC(=O)[C@H](CCCN=C(N)N)NC(=O)[C@@H](Cc1ccc2ccccc2c1)NC(=O)[C@@H](N)Cc1c[nH]cn1)C(N)=O
inhibition at 100 µM: 16.8%

H-HFRWGKGV-NH2
inhibition at 100 µM: 41.8%

CC(C)[C@H](NC(=O)[C@H](Cc1ccccc1)NC(=O)[C@H](CCCCN)NC(=O)CNC(=O)[C@H](Cc1c[nH]c2ccccc12)NC(=O)[C@H](CCCN=C(N)N)NC(=O)[C@@H](Cc1ccccc1)NC(=O)[C@@H](N)Cc1c[nH]cn1)C(N)=O
inhibition at 100 µM: 77.7%

CC(C)[C@H](NC(=O)[C@@H](C)NC(=O)[C@H](CCCCN)NC(=O)CNC(=O)[C@H](Cc1c[nH]c2ccccc12)NC(=O)[C@H](CCCN=C(N)N)NC(=O)[C@H](Cc1ccccc1)NC(=O)[C@@H](N)Cc1c[nH]cn1)C(N)=O
inhibition at 100 µM: 12.8%

CC(C)[C@H](NC(=O)[C@@H](C)NC(=O)[C@H](CCCCN)NC(=O)CNC(=O)[C@H](Cc1c[nH]c2ccccc12)NC(=O)[C@H](CCCN=C(N)N)NC(=O)[C@@H](Cc1ccc2ccccc2c1)NC(=O)[C@@H](N)Cc1c[nH]cn1)C(N)=O
inhibition at 100 µM: 28%

CC(C)[C@H](NC(=O)[C@H](C)NC(=O)[C@H](CCCCN)NC(=O)CNC(=O)[C@H](Cc1c[nH]c2ccccc12)NC(=O)[C@H](CCCN=C(N)N)NC(=O)[C@@H](Cc1ccc2ccccc2c1)NC(=O)[C@@H](N)Cc1c[nH]cn1)C(N)=O
inhibition at 100 µM: 69.2%

CC(C)[C@H](NC(=O)[C@@H](Cc1ccccc1)NC(=O)[C@H](CCCCN)NC(=O)CNC(=O)[C@H](Cc1c[nH]c2ccccc12)NC(=O)[C@H](CCCN=C(N)N)NC(=O)[C@H](Cc1ccccc1)NC(=O)[C@@H](N)Cc1c[nH]cn1)C(N)=O
inhibition at 100 µM: 90.8%

CC(C)[C@H](NC(=O)[C@@H]1CCCN1C(=O)[C@H](CCCCN)NC(=O)CNC(=O)[C@H](Cc1c[nH]c2ccccc12)NC(=O)[C@H](CCCN=C(N)N)NC(=O)[C@@H](Cc1ccc2ccccc2c1)NC(=O)[C@@H](N)Cc1c[nH]cn1)C(N)=O (H-H[d2Nal]RWGKPV-NH2)
inhibition at 100 µM: 95.3%
